B1: Osa-1-4 twister ribozyme (parent)
chain: CCGCCUAACACUGCCAAUGCCGGUCCCAAGCCCGGAUAAAAGUGGAGGGGGCGG

The variants in this series derive from B1. Kind of series: self-cleavage, relative activity (ratio to wild type); higher = more cleavage; co-transcriptional. A digest of the protocol:
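The 48 positions downstream of the cleavage site in a DNA template for a 54-nucleotide Oryza sativa twister ribozyme carried 97 % wild-type base and 1 % of each other base. After in vitro transcription (2 h, 37 °C) with co-transcriptional self-cleavage, the RNA was reverse-transcribed with a template-switching oligonucleotide, PCR-amplified and deep-sequenced. Relative activity is the fraction cleaved, judged by reads with or without upstream sequence and normalised to wild type.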
Take A8U G48U: the self-cleavage was 0.04. The figure for A8U G48A is 0.05.

In the case of C9A G30U, the self-cleavage was 0.01. The figure for C9A G30A is 0.02; for C9A G30C it is 0.02; for A8G U37G it is 0.75. Turning to A8G U37A, the self-cleavage was found to be 0.56. The same measure for A8G U37C: 0.68. The figure for A8U G30C is 0.03.

For the variant A8U G30U, the self-cleavage is 0.02.

A8U G30A: the self-cleavage turned out to be 0.02. In the case of A8G C31A, the self-cleavage amounted to 0.03.

Regarding A8G C31G, the self-cleavage amounted to 0.08. The same measure for A8G C31U: 0.1; for A8G G49A: 0.08. The same measure for A8G G49C: 0.05. Turning to A8G G49U, the self-cleavage amounted to 0.06. For C9G G35C, the self-cleavage is 0.16. Regarding C9G G35U, the self-cleavage stood at 0.44. For the variant C9G G35A, the self-cleavage turned out to be 0.47. For C9A G50U, the self-cleavage is 0.5. Regarding C9A G50C, the self-cleavage is 0.38. With C9A G50A, the self-cleavage is 0.13. Regarding A8U C20U, the self-cleavage came to 0.41. Consider A8U C20A, for which the self-cleavage was found to be 0.48. Take A8U C20G: the self-cleavage was determined as 0.06. For the variant C9A G49A, the self-cleavage amounted to 0.04. The figure for C9A G49U is 0.03; for C9A G49C it is 0.02; for A8U G22A it is 0.12. The figure for A8U G22C is 0.03; for A8U G22U it is 0.08.

Take A8G C52G: the self-cleavage amounted to 0.58. The figure for A8G C52U is 0.73. The figure for A8G C52A is 0.44; for C9A G44U it is 0.63. Consider C9A G44C, for which the self-cleavage was determined as 0.5.

For C9A G44A, the self-cleavage was determined as 0.47. Consider C9G G22U, for which the self-cleavage is 0.14. In the case of C9G G22C, the self-cleavage came out at 0.05. The same measure for C9G G22A: 0.15; for A8G G19A: 0.15; for A8G G19U: 0.1. Turning to A8G G19C, the self-cleavage was found to be 0.07. The same measure for A8G G30A: 0.06; for A8G G30C: 0.07.

With A8G G30U, the self-cleavage worked out at 0.04. The same measure for C9G G47C: 0.06; for C9G G47A: 0.09; for C9G G47U: 0.07. The same measure for C9A U43A: 0.37; for C9A U43C: 0.07; for C9A U43G: 0.14.

Regarding C9G G30U, the self-cleavage stood at 0.04.

As for C9G G30C, the self-cleavage was found to be 0.04. Regarding C9G G30A, the self-cleavage turned out to be 0.02. The figure for A8G C33G is 0.07; for A8G C33U it is 0.21; for A8G C33A it is 0.1. The same measure for A8G G42U: 0.04; for A8G G42A: 0.14. For A8G G42C, the self-cleavage was 0.12. For the variant A8U G45A, the self-cleavage was found to be 0.05.

Turning to A8U G45C, the self-cleavage is 0.04. With A8U G45U, the self-cleavage is 0.08. Take A8U C31G: the self-cleavage was found to be 0.05. Take A8U C31A: the self-cleavage turned out to be 0.03. A8U C31U: the self-cleavage is 0.06. On to A8G G34C, for which the self-cleavage stood at 0.13. In the case of A8G G34U, the self-cleavage came out at 0.16. The same measure for A8G G34A: 0.27. The figure for A8U C25A is 0.07. The same measure for A8U C25U: 0.11; for A8U C25G: 0.05. As to A8U U24A, the self-cleavage came to 0.03. With A8U U24C, the self-cleavage is 0.05. As to A8U U24G, the self-cleavage worked out at 0.02. As to C9A G54U, the self-cleavage is 0.36. C9A G54A: the self-cleavage came to 0.43.

With C9A G54C, the self-cleavage worked out at 0.34.

Take C9A G19U: the self-cleavage worked out at 0.07.

With C9A G19C, the self-cleavage came to 0.04. The figure for C9A G19A is 0.1; for A8U C9U it is 0.09.

Regarding A8U C9G, the self-cleavage was determined as 0.11.

On to A8U C9A, for which the self-cleavage was determined as 0.09. Consider A8G C25G, for which the self-cleavage was 0.08. The figure for A8G C25U is 0.16.

Consider A8G C25A, for which the self-cleavage was found to be 0.08.

With A8G C21A, the self-cleavage was 0.14. The figure for A8G C21G is 0.09; for A8G C21U it is 0.38; for A8G C26U it is 0.18.

On to A8G C26G, for which the self-cleavage came out at 0.27.

In the case of A8G C26A, the self-cleavage was found to be 0.04. For A8U U37A, the self-cleavage was determined as 0.31. The figure for A8U U37G is 0.54. A8U U37C: the self-cleavage came to 0.36. The same measure for A8G G23A: 0.13; for A8G G23U: 0.06; for A8G G23C: 0.05.

With A8U U12C, the self-cleavage is 0.06.

Turning to A8U U12A, the self-cleavage was determined as 0.1. With A8U U12G, the self-cleavage is 0.07.

Take A8U C52A: the self-cleavage worked out at 0.25. Regarding A8U C52U, the self-cleavage turned out to be 0.57.

Turning to A8U C52G, the self-cleavage was found to be 0.49. The same measure for A8U C11U: 0.11. As for A8U C11A, the self-cleavage stood at 0.08. The figure for A8U C11G is 0.08; for A8G C20U it is 0.58; for A8G C20G it is 0.09.

For A8G C20A, the self-cleavage turned out to be 0.49. Turning to C9G G23A, the self-cleavage amounted to 0.24. Turning to C9G G23U, the self-cleavage turned out to be 0.04. The figure for C9G G23C is 0.07. With A8C U43G, the self-cleavage was 0.08.

A8C U43C: the self-cleavage worked out at 0.08. The figure for C9A G51C is 0.02. With C9A G51A, the self-cleavage came to 0.13.

Turning to C9A G51U, the self-cleavage amounted to 0.05. On to C9A U12A, for which the self-cleavage came to 0.16. Regarding C9A U12G, the self-cleavage amounted to 0.08. For C9A U12C, the self-cleavage came to 0.1. Consider A8G U24C, for which the self-cleavage worked out at 0.1. Consider A8G U24G, for which the self-cleavage turned out to be 0.03. The figure for A8G U24A is 0.12; for A8U G49U it is 0.05. For A8U G49C, the self-cleavage turned out to be 0.04.

Take A8U G49A: the self-cleavage was 0.05. The figure for A8U G13A is 0.05. Regarding A8U G13C, the self-cleavage came to 0.03.

Take A8U G13U: the self-cleavage came to 0.02. The same measure for C9G U12A: 0.13. On to A8U G34C, for which the self-cleavage is 0.09. The same measure for A8U G34A: 0.13; for A8U G34U: 0.1; for C9G G45U: 0.07. Turning to C9G G45A, the self-cleavage worked out at 0.11.

As for C9G G45C, the self-cleavage worked out at 0.04. In the case of A8G C32G, the self-cleavage came to 0.13.

Consider A8G C32U, for which the self-cleavage was determined as 0.07. Turning to A8G C32A, the self-cleavage came out at 0.05. The same measure for C9G G44A: 0.82. The figure for C9G G44U is 0.95; for C9G G44C it is 1.04; for A8G C9U it is 0.1.

A8G C9G: the self-cleavage was determined as 0.2. The same measure for A8G C9A: 0.13; for A8U G54A: 0.17. The figure for A8U G54C is 0.13; for A8U G54U it is 0.32. The same measure for A8G G44A: 0.39. With A8G G44C, the self-cleavage was found to be 0.35. For A8G G44U, the self-cleavage amounted to 0.45. The figure for A8U U43C is 0.08. The figure for A8U U43A is 0.09; for A8U U43G it is 0.08. With C9G G19A, the self-cleavage was 0.2. The same measure for C9G G19U: 0.11; for C9G G19C: 0.06; for A8U G44C: 0.09. Take A8U G44A: the self-cleavage was found to be 0.27.

A8U G44U: the self-cleavage came out at 0.13. The same measure for C9A U37C: 0.53. The same measure for C9A U37A: 0.28; for C9A U37G: 0.53.

For the origin of these results see the RNAGym collection of RNA variant scans (doi:10.1002/anie.201605470).
